In ChEMBL document CHEMBL4680084, “New β-Lactam Derivatives Modulate Cell Adhesion and Signaling Mediated by RGD-Binding and Leukocyte Integrins” (J Med Chem, 2016):
Activity calls are given as the source filed them. No cut-off for these calls is given here.

What was measured:
Integrin alpha-V/beta-5 [1] = target: T1, Integrin alpha-V/beta-5 (Homo sapiens, UniProt P06756+P18084); test: Agonist activity at alphaVbeta5 in human MCF7 cells assessed as increase in cell adhesion to fibrinogen pre-incubated for 30 mins before fibrinogen and further incubated for 1 hr by nitrophenyl-N-acetyl-beta-D-glucosaminide substrate based chromogenic assay
Method in brief: (§1)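 Compound or methanol vehicle pre-incubated with cells for 30 min at room temperature. Cells then plated on wells coated overnight at 4 °C with fibronectin 10 µg/mL (SK-MEL-24, K562, HT-29) or fibrinogen 10 µg/mL (MCF7, HEL). Seeding was 50,000 cells/well, or 100000 for HEL. Adhesion ran 1 h at room temperature. Wells washed with 1% BSA/PBS. Adherent cells read by hexosaminidase substrate, absorbance 405 nm. Quadruplicate, at least three repeats.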

Integrin alpha-4/beta-1 [2] = target: T2, Integrin alpha-4/beta-1 (Homo sapiens, UniProt P05556+P13612); test: Antagonist activity at alpha4beta1 in human Jurkat E6.1 cells assessed as reduction in VCAM-1 induced ERK1/2 phosphorylation at 1 to 100 pM by Western blot analysis; type: cell-based; conditions: filed as antagonist, dose 1-100 pM
[3] = target: T3, Integrin alpha-IIb/beta-3 (Homo sapiens, UniProt P05106+P08514); test: Antagonist activity at alpha2bbeta3 in human HEL cells assessed as reduction in cell adhesion to fibrinogen pre-incubated for 30 mins before fibrinogen and further incubated for 1 hr by nitrophenyl-N-acetyl-beta-D-glucosaminide substrate based chromogenic assay
Method in brief: as §1, with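 “BSA/PBS.” for “BSA/PBS. Adherent cells read by hexosaminidase substrate, absorbance 405 nm.”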

Integrin alpha-V/beta-6 [4] = target: T4, Integrin alpha-V/beta-6 (Homo sapiens, UniProt P06756+P18564); test: Agonist activity at alphaVbeta6 in human HT-29 cells assessed as increase in cell adhesion to fibronectin pre-incubated for 30 mins before fibronectin and further incubated for 1 hr by nitrophenyl-N-acetyl-beta-D-glucosaminide substrate based chromogenic assay; method in brief: as §1
HEL = test: Toxicity in human HEL cells assessed as induction of cell necrosis and/or apoptosis incubated for 3 hrs by annexin V-PE and 7-AAD staining based by flow cytometry
Method in brief: (§2)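 After 3 h incubation, cells resuspended in complete medium and stained with annexin V-PE/7-AAD reagent for 20 min at room temperature in the dark. Flow cytometry sorted cells into viable, early apoptotic and late apoptotic/necrotic populations.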

[5] = target: T5, Integrin alpha-L/beta-2 (LFA-1) (Homo sapiens, UniProt P05107+P20701); test: Antagonist activity at alphaLbeta2 in human Jurkat E6.1 cells assessed as reduction in cell adhesion to ICAM1 pre-incubated for 30 mins before ICAM1 and further incubated for 30 mins by […]; type: cell-based
Method in brief: (§3)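 Jurkat E6.1 cells labelled with CellTracker green CMFDA (12.5 µM, 30 min, 37 °C), washed, then pre-incubated 30 min at 37 °C with compound or methanol. Plated at 500,000/well on VCAM-1 (α4β1) or ICAM-1 (αLβ2) coated wells (5 µg/mL) for 30 min at 37 °C. Cells lysed in 0.5% Triton X-100; fluorescence read Ex485/Em535. Quadruplicate, at least three repeats.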

Integrin alpha-V/beta-6 [6] = target: T4, Integrin alpha-V/beta-6; test: Antagonist activity at alphaVbeta6 in human HT-29 cells assessed as reduction in cell adhesion to fibronectin pre-incubated for 30 mins before fibronectin and further incubated for 1 hr by nitrophenyl-N-acetyl-beta-D-glucosaminide substrate based chromogenic assay
Method in brief: as §1, with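 “BSA/PBS.” for “BSA/PBS. Adherent cells read by hexosaminidase substrate, absorbance 405 nm.”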

Integrin alpha-V/beta-5 [7] = target: T1, Integrin alpha-V/beta-5; test: Inhibition of fibrinogen binding to alphaVbeta5 isolated form human mCf7 cells incubated for 1 hr by […] competitive solid-phase binding assay
Integrin alpha-5/beta-1 [8] = target: T6, Integrin alpha-5/beta-1 (Homo sapiens, UniProt P05556+P08648); test: Antagonist activity at alpha5beta1 in human K562 cells assessed as reduction in cell adhesion to fibronectin pre-incubated for 30 mins before fibronectin and further incubated for 1 hr by nitrophenyl-N-acetyl-beta-D-glucosaminide substrate based chromogenic assay; method in brief: as §1
Integrin alpha-4/beta-1 [9] = target: T2, Integrin alpha-4/beta-1; test: Antagonist activity at alpha4beta1 in human Jurkat E6.1 cells assessed as reduction in exposure of HUTS-21 epitope measured by mAb binding; type: cell-based; conditions: filed as antagonist
Method in brief: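 Jurkat E6.1 cells at 10⁶/mL in 1% BSA/HBSS incubated 30 min at 37 °C with compound. PE-labelled HUTS-21 mAb then added for 45 min at room temperature. Cells washed, 10,000 analysed by flow cytometry. MFI corrected to isotype control set to 0. Four independent experiments in duplicate.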

HT-29 = test: Toxicity in human HT-29 cells assessed as induction of cell necrosis and/or apoptosis incubated for 3 hrs by annexin V-PE and 7-AAD staining based by flow cytometry; conditions: ht-29, 3 h; method in brief: as §2
MCF7 = test: Toxicity in human MCF7 cells assessed as induction of cell necrosis and/or apoptosis incubated for 3 hrs by annexin V-PE and 7-AAD staining based by flow cytometry; conditions: mcf7, 3 h; method in brief: as §2
[10] = target: T5, Integrin alpha-L/beta-2 (LFA-1); test: Agonist activity at alphaLbeta2 in human Jurkat E6.1 cells assessed as increase in cell adhesion to ICAM1 pre-incubated for 30 mins before ICAM1 and further incubated for 30 mins by […]; type: cell-based; method in brief: as §3
K562 = test: Toxicity in human K562 cells assessed as induction of cell necrosis and/or apoptosis incubated for 3 hrs by annexin V-PE and 7-AAD staining based by flow cytometry; conditions: k562, 3 h; method in brief: as §2
Integrin alpha-5/beta-1 [11] = target: T6, Integrin alpha-5/beta-1; test: Antagonist activity at alpha5beta1 in human K562 cells assessed as assessed as reduction in ERK1/2 phosphorylation at 1 to 100 nM by Western blot analysis; type: cell-based; conditions: filed as antagonist, dose 1-100 nM
Integrin alpha-V/beta-5 [12] = target: T1, Integrin alpha-V/beta-5; test: Antagonist activity at alphaVbeta5 in human MCF7 cells assessed as reduction in cell adhesion to fibrinogen pre-incubated for 30 mins before fibrinogen and further incubated for 1 hr by nitrophenyl-N-acetyl-beta-D-glucosaminide substrate based chromogenic assay
Method in brief: as §1, with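 “BSA/PBS.” for “BSA/PBS. Adherent cells read by hexosaminidase substrate, absorbance 405 nm.”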

Integrin alpha-4/beta-1 [13] = target: T2, Integrin alpha-4/beta-1; test: Antagonist activity at alpha4beta1 in human Jurkat E6.1 cells assessed as reduction in cell adhesion to VCAM1 pre-incubated for 30 mins before VCAM1 and further incubated for 30 mins by […]; type: cell-based
Integrin alpha-V/beta-6 [14] = target: T4, Integrin alpha-V/beta-6; test: Inhibition of fibronectin binding to alphaVbeta6 isolated form human HT-29 cells incubated for 1 hr by […] competitive solid-phase binding assay; type: tissue-based
[15] = target: T3, Integrin alpha-IIb/beta-3; test: Agonist activity at alpha2bbeta3 in human HEL cells assessed as increase in cell adhesion to fibrinogen pre-incubated for 30 mins before fibrinogen and further incubated for 1 hr by nitrophenyl-N-acetyl-beta-D-glucosaminide substrate based chromogenic assay
Method in brief: as §1, with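 “BSA/PBS.” for “BSA/PBS. Adherent cells read by hexosaminidase substrate, absorbance 405 nm.”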

Integrin alpha-4/beta-1 [16] = target: T2, Integrin alpha-4/beta-1; test: Antagonist activity at alpha4beta1 in human Jurkat E6.1 cells assessed as reduction in VCAM-1 induced ERK1/2 phosphorylation at 1 to 100 nM by Western blot analysis; type: cell-based; conditions: filed as antagonist, dose 1-100 nM
Integrin alpha-V/beta-3 [17] = target: T7, Integrin alpha-V/beta-3 (Homo sapiens, UniProt P05106+P06756); test: Inhibition of fibronectin binding to human recombinant alphaVbeta3 expressed in HEK293 cells incubated for 1 hr by […] competitive solid-phase binding assay; type: cell-based
SK-MEL-24 = test: Toxicity in human SK-MEL-24 cells assessed as induction of cell necrosis and/or apoptosis incubated for 3 hrs by annexin V-PE and 7-AAD staining based by flow cytometry; conditions: sk-mel-24, 3 h; method in brief: as §2
Integrin alpha-5/beta-1 [18] = target: T6, Integrin alpha-5/beta-1; test: Inhibition of fibronectin binding to alpha5beta1 isolated from human K562 cells incubated for 1 hr by […] competitive solid-phase binding assay; type: tissue-based
Method in brief: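 Plates coated overnight at 4 °C in carbonate buffer pH 9.6 with fibronectin 0.5 µg/mL (αvβ3, αvβ6, α5β1), fibrinogen 10 µg/mL (αIIbβ3, αvβ5) or ICAM-1 (αLβ2). Blocked 1 h in buffer containing Ca/Mg/Mn 1 mM each and 1% BSA. Purified integrin (3–10 µg/mL) incubated with compound (10⁻⁴–10⁻¹⁰ M) 1 h at room temperature. Bound integrin detected with primary antibody then AlexaFluor488 secondary, Ex485/Em535. Duplicate, at least three repeats.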

Integrin alpha-V/beta-3 [19] = target: T7, Integrin alpha-V/beta-3; test: Antagonist activity at alphaVbeta3 in human SK-MEL-24 cells assessed as reduction in cell adhesion to fibronectin pre-incubated for 30 mins before fibronectin and further incubated for 1 hr by nitrophenyl-N-acetyl-beta-D-glucosaminide substrate based chromogenic assay
Method in brief: as §1, with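 “BSA/PBS.” for “BSA/PBS. Adherent cells read by hexosaminidase substrate, absorbance 405 nm.”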

Integrin alpha-4/beta-1 [20] = target: T2, Integrin alpha-4/beta-1; test: Inhibition of fibronectin binding to […] isolated from human Jurkat E6.1 cells incubated for 1 hr by scintillation-proximity assay based competitive solid-phase binding assay; type: tissue-based
[21] = target: T3, Integrin alpha-IIb/beta-3; test: Inhibition of fibrinogen binding to alpha2bbeta3 isolated from human HEL cells incubated for 1 hr by […] competitive solid-phase binding assay
Integrin alpha-V/beta-3 [22] = target: T7, Integrin alpha-V/beta-3; test: Agonist activity at alphaVbeta3 in human SK-MEL-24 cells assessed as increase in cell adhesion to fibronectin at 10 ug/ml pre-incubated for 30 mins and further incubated for 1 hr in presence of neutralizing antibody against the alphaV integrin subunit by nitrophenyl-N-acetyl-beta-D-glucosaminide substrate based chromogenic assay; conditions: dose 10.0 µg/ml, time 90.0 min
Integrin alpha-V/beta-3 [23] = target: T7, Integrin alpha-V/beta-3; test: Agonist activity at alphaVbeta3 in human SK-MEL-24 cells assessed as increase in cell adhesion to fibronectin at 2 to 10 ug/ml pre-incubated for 30 mins and further incubated for 1 hr by nitrophenyl-N-acetyl-beta-D-glucosaminide substrate based chromogenic assay; conditions: filed as agonist, dose 2-10 µg/ml, time 90.0 min
Integrin alpha-V/beta-3 [24] = target: T7, Integrin alpha-V/beta-3; test: Agonist activity at human alphaVbeta3 expressed in HEK293 cells assessed as increase in ERK1/2 phosphorylation by Western blot analysis; type: cell-based; conditions: filed as agonist
Integrin alpha-4/beta-1 [25] = target: T2, Integrin alpha-4/beta-1; test: Agonist activity at alpha4beta1 in human Jurkat E6.1 cells assessed as increase in cell adhesion to VCAM1 pre-incubated for 30 mins before VCAM1 and further incubated for 30 mins by […]; type: cell-based; method in brief: as §3
Integrin alpha-V/beta-3 [26] = target: T7, Integrin alpha-V/beta-3; test: Agonist activity at alphaVbeta3 in human SK-MEL-24 cells assessed as increase in cell adhesion to fibronectin at 10 ug/ml pre-incubated for 30 mins and further incubated for 1 hr in presence of in presence of integrin antagonist c(-RGDfV) by nitrophenyl-N-acetyl-beta-D-glucosaminide substrate based chromogenic assay; conditions: dose 10.0 µg/ml, time 90.0 min

| Structure (SMILES) | EC50 (Integrin alpha-V/beta-5 [1]) [nM] | IC50 [3] [nM] | EC50 (Integrin alpha-V/beta-6 [4]) [nM] | Activity (HEL) | IC50 [5] [nM] | IC50 (Integrin alpha-V/beta-6 [6]) [nM] | IC50 (Integrin alpha-V/beta-5 [7]) [nM] | Activity (HT-29) | Activity (MCF7) | EC50 [10] [nM] | Activity (K562) | IC50 (Integrin alpha-4/beta-1 [13]) [nM] | IC50 (Integrin alpha-V/beta-6 [14]) [nM] | EC50 [15] [nM] | IC50 (Integrin alpha-V/beta-3 [17]) [nM] | Activity (SK-MEL-24) | IC50 (Integrin alpha-5/beta-1 [18]) [nM] | IC50 (Integrin alpha-4/beta-1 [20]) [nM] | further results |
| --- | --- | --- | --- | --- | --- | --- | --- | --- | --- | --- | --- | --- | --- | --- | --- | --- | --- | --- | --- |
| Cc1ccccc1NC(=O)N1C(=O)C[C@H]1C(=O)O | > 5000 | > 5000 | > 5000 | Non-Toxic | > 5000 | > 5000 | > 1000 | Non-Toxic | Non-Toxic | > 5000 | Non-Toxic | 1.39 | > 1000 | > 5000 | 285 | Non-Toxic | 114 | 1.1 | Activity (Integrin alpha-4/beta-1 [2]): Dose-dependent effect; IC50 (Integrin alpha-5/beta-1 [8]): 158 nM; Activity (Integrin alpha-4/beta-1 [9]): Dose-dependent effect; Activity (Integrin alpha-5/beta-1 [11]): Dose-dependent effect; IC50 (Integrin alpha-V/beta-5 [12]): > 5000 nM; Activity (Integrin alpha-4/beta-1 [16]): Active; IC50 (Integrin alpha-V/beta-3 [19]): 352 nM |
| NCc1ccc(NC(=O)N2C(=O)CC2CC(=O)NCC(=O)O)cc1.O=C(O)C(F)(F)F (centres undefined) | 505 | > 5000 | > 5000 | Non-Toxic | > 5000 | > 5000 | 104 | Non-Toxic | Non-Toxic | > 5000 | Non-Toxic | > 5000 | > 1000 | > 5000 | 1.2 | Non-Toxic | > 1000 | > 1000 | IC50 [21]: > 1000 nM; Activity (Integrin alpha-V/beta-3 [22]): inactive; Activity (Integrin alpha-V/beta-3 [23]): Dose-dependent effect; Activity (Integrin alpha-V/beta-3 [24]): Dose-dependent effect; EC50 (Integrin alpha-4/beta-1 [25]): > 5000 nM; Activity (Integrin alpha-V/beta-3 [26]): inactive |
